# Shown are actives, neighbours in structure and some others; about 5.2% of the full set was active somewhere.
# M1 antagonist: M1 muscarinic receptor (rat) antagonism. P08482. CHO-M1 cells, Fluo-4 calcium, ACh EC80 antagonist mode; hits give low values. B-score at 10 µM. hit rate 3.4% among 64,000. AID 628;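 active means calcium fluorescence response, raw or row-and-column corrected B-score, differing from the plate sample mean either way at a set confidence level, mostly lower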
# E coli WT exp: E. coli BW25113 growth inhibition, expanded screen; OD600 absorbance; AID 710; growth inhibition, % at 100 µM; hit rate 0.15% among 98,000;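 active means growth inhibition above about 50% at one test dose, limit read from the data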;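 further: growth measured after 20 h incubation at 37 °C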
# tolC growth inh: E. coli tolC mutant growth inhibition | E. coli BW25113 tolC mutant growth, OD615 | growth inhibition, % at 10 µM (by protocol) | hit rate 2.2% among 65,000 | AID 573;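 active means growth inhibition at or above a cutoff equal to the mean over every tested compound plus 3 SD, cut at about 60% in these data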;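 further: growth measured after 20 h incubation at 37 °C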
#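 Signal: optical density read at 615 nm; Assay system: E. coli ΔtolC::kan strain BW25113; Times: 20 h incubation with compound, 37 °C; Dosing: 10 µM final, single dose.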
# M1 agonist: activates the M1 muscarinic receptor; AID 626; B-score at 10 µM; hit rate 3% among 64,000; CHO-M1 cells, Fluo-4 calcium fluorescence, agonist mode; hits give high values;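 active means fluorescence rise, raw or as B-score row- and column-corrected plate score, outside the 99.7% band of its plate's samples, either direction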
# AP complement: orthogonal test for alternative complement pathway inhibitors. inhibition, % at 5 µM. hit rate 0.08% among 62,000. Human serum alternative complement pathway, LPS-coated ELISA, C3 deposition; tested in compound mixtures;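 active means inhibition above 30% in each of the two pooled mixtures holding the compound, so the lower value exceeds 30%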;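 further: 0% = serum in Mg-EGTA without compound and 100% = EDTA serum blank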
#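 Test system: human serum alternative complement pathway, C3 deposition on LPS-coated wells; also added: Plate-bound LPS; doses: 5 µM per compound in ten-compound mixtures; schedule: 1 h at 37 °C; detection: Anti-C3 ELISA, OD 450 nm; evaluation: percent inhibition of C3 deposition onto LPS; repeats: two pool placements per compound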
# WNV protease inh: blocks West Nile virus NS2B-NS3 protease activity; P06935; WNV NS2B-NS3 protease, fluorogenic substrate Ex360/Em465; hits give low values; z-score (test concentration not listed); hit rate 0.18% among 65,000; AID 577; in the data active means z-score below about -3
# M1 agonist conf: confirmation of rat M1 muscarinic receptor agonists | hit rate 19% among 1,700 | fluorescence change (max-min) at 10 µM | shares compounds with M1 agonist | AID 1488 | CHO-M1 cells, Fluo-4 calcium fluorescence, agonist mode; actives lie on both sides;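 active means fluorescence change differs from the solvent-only DMSO control mean at a set confidence level in both duplicate runs; inconclusive means differs from solvent-only control mean in just one of two runs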;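 further: an EC20 dose of acetylcholine follows compound addition during the same imaging run; raw fluorescence intensity difference in instrument units with no normalization to controls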
# M4 ag counter: activates rat M4 receptor in counter-screen for M1 agonists; shares compounds with M1 agonist; CHO M4/Gqi5 cells, Fluo-4 calcium fluorescence, agonist mode; actives lie on both sides; fluorescence change (max-min) at 10 µM; hit rate 9% among 1,700;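 active means fluorescence change differing from the plate's solvent-only control wells at 99.7% confidence in both duplicates, whether higher or lower; inconclusive means differs from solvent controls in only one of two duplicates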
# Target sequence (P08485 whole entry, looked up): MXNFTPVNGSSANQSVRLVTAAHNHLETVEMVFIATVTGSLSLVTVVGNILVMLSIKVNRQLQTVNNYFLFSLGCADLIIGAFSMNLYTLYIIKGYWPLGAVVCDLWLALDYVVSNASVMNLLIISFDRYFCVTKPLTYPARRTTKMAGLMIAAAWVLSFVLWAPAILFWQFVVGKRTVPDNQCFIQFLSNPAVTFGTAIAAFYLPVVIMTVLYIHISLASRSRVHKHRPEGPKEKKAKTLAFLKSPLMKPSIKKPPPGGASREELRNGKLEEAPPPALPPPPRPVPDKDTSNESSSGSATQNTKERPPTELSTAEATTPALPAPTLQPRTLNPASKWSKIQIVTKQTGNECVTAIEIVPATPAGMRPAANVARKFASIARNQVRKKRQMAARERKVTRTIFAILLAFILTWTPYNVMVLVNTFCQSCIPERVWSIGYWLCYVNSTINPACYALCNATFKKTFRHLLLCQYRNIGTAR
# Starred values were filed as active, the others as inactive; ? = inconclusive; / = no result given.
SMILES,M1 antagonist,E coli WT exp,tolC growth inh,M1 agonist,AP complement,WNV protease inh,M1 agonist conf,M4 ag counter
Cc1ccc(S(=O)(=O)c2cc(C#N)c(=O)[nH]c2N)cc1,/,-4.0,/,/,/,/,/,/
O=C(Nc1ccc(S(=O)(=O)N2CCOCC2)cc1)C1COc2ccccc2O1 (stereo not given),-0.852,7.0,12.3,8.72*,0.2,-0.39,?,-66.2*
CCOC(=O)c1c(NC(=O)CSc2nnc(-c3ccccc3C)n2C)sc(C(C)=O)c1C,-5.18*,-11.0,9.8,2.36*,-1.3,1.39,-9.58,?
CSc1ccc2[nH]c(=O)cc(C)c2c1,0.262,6.0,9.5,1.17,-18.6,0.01,/,/
CSc1nc(-c2ccco2)cc(-c2ccccc2)c1C#N,0.1,-12.0,-11.0,15.4*,-4.7,-0.5,?,?
COc1ccc(CNC(=O)C2CCCN2S(=O)(=O)c2ccccc2)cc1 (stereo not given),0.23,-3.0,-7.3,-0.0927,12.9,-1.21,/,/
O=C(NCCc1ccc(Cl)cc1)c1cnc2n(c1=O)CCS2,-0.0983,/,4.0,-2.85*,2.1,-0.71,?,-75.5
COc1ccc(C2N3CC4(C)CN2CC(C)(C3)C4)cc1OC (stereo not given),0.475,7.0,0.8,-3.1*,16.0,1.05,-13.9,-64.8*
CCOC(=O)C(C)Oc1cccc2c(=O)n(CC(=O)N3CCN(C(=O)OCC)CC3)ccc12 (stereo not given),-0.197,-3.0,2.2,0.5,-1.2,-0.06,/,/
CN1C(=O)c2cccc(NCCCN3C(=O)c4ccccc4C3=O)c2C1=O,1.06,-4.0,-23.4,4.77*,2.5,1.51,8.12,16.1
C=CCNC(=O)c1onc(CSc2cccc(OC)c2)c1C(=O)O,/,-2.0,/,/,/,/,/,/
CCNc1c2c3c(cccc3n(C)c1=O)C(=O)c1ccccc1-2,-17.3*,-1.0,6.5,357*,15.4,0.37,3230*,2794*
CCOC(=O)c1sc(NC(=O)/C=C/c2cnn(C)c2C)c(C(=O)OC(C)C)c1C,/,1.0,/,/,/,/,/,/
Cc1c(NC(=O)c2cccc(F)c2)c(=O)n(-c2ccccc2)n1C,-6.54*,-7.0,-13.1,8.89*,3.3,0.27,-14.4,?
O=C1CC(c2ccncc2)c2cc3c(cc2N1)OCO3 (stereo not given),0.0734,-1.0,-0.3,2.45*,14.8,0.92,-8.09,?
COc1ccc(OC)c(C2C3CN(C(C)C)CC=C3C(C#N)=C(N)C2(C#N)C#N)c1 (stereo not given),-0.136,-3.0,2.5,40.4*,-10.5,-0.67,217*,212*
Cc1nc(N2CCc3ccccc32)[nH]c(=O)c1CCC(C)C,-0.294,/,-11.0,0.0663,4.6,-1.17,/,/
CCCCN1CCc2c([nH]c3ccc(C)cc23)C1=O,-0.0758,-3.0,0.9,3.52*,-11.6,0.77,-11.7,?
CC(C)CC(=O)N1CCN(S(=O)(=O)c2ccc(F)cc2)CC1,-0.411,0.0,-0.3,0.39,-12.9,0.32,/,/
CCCCn1c(NC(C)=O)c(C#N)c2nc3ccccc3nc21,0.496,0.0,25.9,5.52*,1.4,0.71,36.8,-6.77
CC(C(=O)NC1CCCC1)N(Cc1ccco1)C(=O)c1snc(C(=O)NC2CCCC2)c1N (stereo not given),-0.871,-6.0,15.9,-0.547,-9.9,-0.26,/,/
CCOc1cccc2cc(-c3csc(NC(=O)CCC(=O)N4CCN(C)CC4)n3)c(=O)oc12,-0.076,/,11.7,-1.14,14.9,-0.85,/,/
CC1CCN(c2nc3ccccc3nc2C(C#N)C(=O)NC2CCCCC2)CC1 (stereo not given),-0.277,/,-16.9,8.76*,14.6,-0.33,105*,41.8
COC(=O)c1cc2c(=O)n3ccccc3nc2n(C(C)C)c1=N,-0.293,/,-2.5,-0.72,7.1,4.89,/,/
C=CCOC(=O)C1=C(C)OC(N)=C(C#N)C1c1ccc2c(c1)OCO2 (stereo not given),0.441,-9.0,6.5,-0.0714,-11.9,0.00198,/,/
SMILES,M1 antagonist,E coli WT exp,tolC growth inh,M1 agonist,AP complement,WNV protease inh,M1 agonist conf,M4 ag counter
CN(C)c1ccc(/C=C/C(O)=C2/C(=O)N(C)C3(C)CC2c2ccccc2O3)cc1 (stereo not given),0.172,-7.0,23.0,28.4*,-3.9,0.6,232*,229*
Cc1ccc2[nH]c3c(c2c1)CN(C(=O)CN1CCN(c2cccc(C)c2C)CC1)CC3,-0.314,-1.0,22.3,-2.96*,7.3,-0.37,37.4,-5.42
Oc1ccc(CNc2ccc(F)cc2)c2cccnc12,0.0369,6.0,3.3,21.9*,15.3,2.23,-20.1,?
COc1ccc(OCC(O)Cn2c(=N)n(CCN3CCOCC3)c3ccccc32)cc1 (stereo not given),-0.0215,8.0,-11.8,7.47*,5.9,-0.88,-25.9,-30
COc1ccc(OC)c(NC(=O)c2cc3n(n2)C(C(F)(F)F)CC(c2ccc4c(c2)OCO4)N3)c1 (stereo not given),-2.48,/,30.6,-0.41,15.1,0.85,/,/
Cc1cccc(NC(=O)c2sc3nc(-c4ccccc4)cn3c2C)n1,-0.717,-18.0,0.7,2.39*,/,0.13,?,-43
N#Cc1c(N2CCCCC2)nc(N)c2c(N)nc3c(c12)CC(c1ccccc1)O3 (stereo not given),/,-10.0,/,/,/,/,/,/
O=C(Nc1ccc(SC(F)F)cc1)c1ccc2nccnc2c1,-0.934*,-5.0,2.8,3.84*,13.8,-0.13,-16.7,-2.31
CCCS(=O)(=O)c1nc(S(=O)(=O)c2ccc(C)cc2)c(NCCCN2CCOCC2)s1,0.0168,1.0,-1.6,2.45*,11.6,-0.75,-13.9,?
N#Cc1nc(COc2ccccc2Cl)oc1N1CCCCCC1,1.01,-3.0,10.2,0.199,4.6,-1.7,/,/
N=c1c(C(=O)NC2CCCC2)cc2c(=O)n3ccccc3nc2n1C1CCCC1,0.697,4.0,-0.2,1.9,17.6,3.1,/,/
CCOC(=O)c1c(NC(=O)CCc2ccc(CC)o2)sc(C)c1C,/,2.0,/,/,/,/,/,/
CCCNC(=O)C1CCN(S(=O)(=O)c2ccc(-c3nn[nH]n3)cc2)CC1,/,-5.0,/,/,/,/,/,/
O=C(Nc1ccccc1N1CCN(C(=O)c2ccc(Cl)cc2)CC1)c1cc2ccccc2o1,2.78*,-10.0,20.5,4.58*,-3.5,0.85,-20.4,?
